Key:
Type in all cases: functional
A549 = experiment: Ratio of GI50 for human A549 cells to GI50 for human SF295 cells after 48 hrs by sulforhodamine B assay
ACHN = experiment: Cytotoxicity against human ACHN cells assessed as cell growth at 10 uM after 48 hrs by sulforhodamine B assay relative to control; conditions: read-out: Activity
How it was run: (§1)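 Compounds went through the NCI 60 cell-line screen, whose current protocol tests first at a single dose.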

SN12C = experiment: Cytotoxicity against human SN12C cells assessed as cell growth at 10 uM after 48 hrs by sulforhodamine B assay relative to control; conditions: read-out: Activity; how it was run: as §1
TK-10 = experiment: Cytotoxicity against human TK10 cells assessed as cell growth at 10 uM after 48 hrs by sulforhodamine B assay relative to control; conditions: TK-10, 48 h, read-out: Activity
BT-549 = experiment: Cytotoxicity against human BT549 cells assessed as cell growth at 10 uM after 48 hrs by sulforhodamine B assay relative to control; conditions: BT-549, 48 h, read-out: Activity; how it was run: as §1
HL-60(TB) = experiment: Cytotoxicity against human HL-60(TB) cells assessed as cell growth at 10 uM after 48 hrs by sulforhodamine B assay relative to control; conditions: HL-60, 48 h, read-out: Activity
How it was run: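 Tested in the NCI 60 cell-line screen, where the current protocol starts with testing at a single dose.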

K562 = experiment: Cytotoxicity against human K562 cells assessed as cell growth at 10 uM after 48 hrs by sulforhodamine B assay relative to control; conditions: K562, 48 h, read-out: Activity; how it was run: as §1
MOLT-4 = experiment: Cytotoxicity against human MOLT4 cells assessed as cell growth at 10 uM after 48 hrs by sulforhodamine B assay relative to control; conditions: MOLT-4, 48 h, read-out: Activity; how it was run: as §1
RPMI-8226 = experiment: Cytotoxicity against human RPMI8226 cells assessed as cell growth at 10 uM after 48 hrs by sulforhodamine B assay relative to control; conditions: RPMI-8226, 48 h, read-out: Activity; how it was run: as §1
HCC 2998 = experiment: Cytotoxicity against human HCC2998 cells assessed as cell growth at 10 uM after 48 hrs by sulforhodamine B assay relative to control; conditions: HCC 2998, 48 h, read-out: Activity; how it was run: as §1
HCT-116 = experiment: Cytotoxicity against human HCT116 cells assessed as cell growth at 10 uM after 48 hrs by sulforhodamine B assay relative to control; conditions: HCT-116, 48 h, read-out: Activity; how it was run: as §1
SF-268 = experiment: Cytotoxicity against human SF268 cells assessed as cell growth at 10 uM after 48 hrs by sulforhodamine B assay relative to control; conditions: SF-268, 48 h, read-out: Activity; how it was run: as §1
SF-539 = experiment: Cytotoxicity against human SF539 cells assessed as cell growth at 10 uM after 48 hrs by sulforhodamine B assay relative to control; conditions: SF-539, 48 h, read-out: Activity; how it was run: as §1
SNB-19 = experiment: Cytotoxicity against human SNB19 cells assessed as cell growth at 10 uM after 48 hrs by sulforhodamine B assay relative to control; conditions: SNB-19, 48 h, read-out: Activity; how it was run: as §1
U-251 = experiment: Cytotoxicity against human U251 cells assessed as cell growth at 10 uM after 48 hrs by sulforhodamine B assay relative to control; conditions: U-251, 48 h, read-out: Activity
LOX IMVI = experiment: Cytotoxicity against human LOXIMVI cells assessed as cell growth at 10 uM after 48 hrs by sulforhodamine B assay relative to control; conditions: read-out: Activity; how it was run: as §1
Malme-3M = experiment: Cytotoxicity against human MALME-3M cells assessed as cell growth at 10 uM after 48 hrs by sulforhodamine B assay relative to control; conditions: read-out: Activity; how it was run: as §1
MDA-MB-435 = experiment: Cytotoxicity against human MDA-MB-435 cells assessed as cell growth at 10 uM after 48 hrs by sulforhodamine B assay relative to control; conditions: MDA-MB-435, 48 h, read-out: Activity; how it was run: as §1
SK-MEL-28 = experiment: Cytotoxicity against human SK-MEL-28 cells assessed as cell growth at 10 uM after 48 hrs by sulforhodamine B assay relative to control; conditions: SK-MEL-28, 48 h, read-out: Activity; how it was run: as §1
UACC-257 = experiment: Cytotoxicity against human UACC257 cells assessed as cell growth at 10 uM after 48 hrs by sulforhodamine B assay relative to control; conditions: UACC-257, 48 h, read-out: Activity
OVCAR-3 = experiment: Cytotoxicity against human OVCAR3 cells assessed as cell growth at 10 uM after 48 hrs by sulforhodamine B assay relative to control; conditions: OVCAR-3, 48 h, read-out: Activity; how it was run: as §1
SK-OV-3 = experiment: Cytotoxicity against human SKOV3 cells assessed as cell growth at 10 uM after 48 hrs by sulforhodamine B assay relative to control; conditions: SK-OV-3, 48 h, read-out: Activity; how it was run: as §1

| SMILES | RatioGI50 (A549) | growth at 10 µM (ACHN) [%] | growth at 10 µM (SN12C) [%] | growth at 10 µM (BT-549) [%] | growth at 10 µM (HL-60(TB)) [%] | growth at 10 µM (K562) [%] | growth at 10 µM (MOLT-4) [%] | growth at 10 µM (RPMI-8226) [%] | growth at 10 µM (HCC 2998) [%] | growth at 10 µM (HCT-116) [%] | growth at 10 µM (SF-268) [%] | growth at 10 µM (SF-539) [%] | growth at 10 µM (SNB-19) [%] | growth at 10 µM (U-251) [%] | growth at 10 µM (LOX IMVI) [%] | growth at 10 µM (MDA-MB-435) [%] | growth at 10 µM (SK-MEL-28) [%] | growth at 10 µM (UACC-257) [%] | growth at 10 µM (OVCAR-3) [%] | growth at 10 µM (SK-OV-3) [%] | other results |
| --- | --- | --- | --- | --- | --- | --- | --- | --- | --- | --- | --- | --- | --- | --- | --- | --- | --- | --- | --- | --- | --- |
| COc1cc(/C=C/c2cc(O)c3c(c2)C[C@@H]2C(C)(C)[C@H](O)CC[C@@]2(C)O3)cc(O)c1C/C=C(\C)CCC=C(C)C | >30 | – | – | – | – | – | – | – | – | – | – | – | – | – | – | – | – | – | – | – | – |
| COc1cc(/C=C/c2cc3c(c(OC)c2)O[C@]2(C)CC[C@@H](O)C(C)(C)[C@H]2C3)cc(O)c1C/C=C(\C)CCC=C(C)C | 13 | – | – | – | – | – | – | – | – | – | – | – | – | – | – | – | – | – | – | – | – |
| COc1cc(/C=C/c2cc(Br)c3c(c2)C[C@@H]2C(C)(C)[C@H](O)CC[C@@]2(C)O3)cc(O)c1C/C=C(\C)CCC=C(C)C | – | 104 | 101 | 108 | 69.7 | 79.9 | 74.1 | 75 | 103 | 84.5 | 88.5 | 91.2 | 106 | 86.3 | 105 | 109 | 106 | 100 | 88.2 | 116 | growth at 10 µM (TK-10): 113%; growth at 10 µM (Malme-3M): 115% |
| COCc1cc(/C=C/c2cc(O)c(C/C=C(\C)CCC=C(C)C)c(OC)c2)cc2c1O[C@]1(C)CC[C@@H](O)C(C)(C)[C@H]1C2 | – | 103 | 96.2 | 193 | 78.2 | 72 | 70.4 | 65.9 | 99.3 | 68.5 | 97.1 | 89.9 | 96.4 | 83.6 | 92.7 | 120 | 118 | 116 | 94.8 | 145 | – |
